Test results from ChEMBL document CHEMBL3045498, “Antifeedant and larvicidal activities of Rhein isolated from the flowers of Cassia fistula L” (2011).
Converted amounts (≈) assume the structure as drawn.

How the values were obtained:
Assay type in all cases: functional
Helicoverpa armigera [1] = experiment: Larvicidal activity against Helicoverpa armigera fed on compound-treated cotton leaf assessed as mortality at 500 ppm after 96 hr relative to control
Summary of the method: (§1)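 Larvae were fed 24 h on leaf discs treated with compound at several concentrations, then kept on untreated fresh leaves. Diet was replaced every 24 h, and larval mortality was scored 96 h after treatment.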

Helicoverpa armigera [2] = experiment: Larvicidal activity against Helicoverpa armigera fed on compound-treated cotton leaf assessed as mortality after 96 hr relative to control; summary of the method: as §1
Helicoverpa armigera [3] = experiment: Antifeedant activity against pre-starved fourth-instar larva of Helicoverpa armigera fed on compound-treated cotton leaf assessed as antifeedant index at 500 ppm after 24 hr by leaf disk no choice method
Helicoverpa armigera [4] = experiment: Antifeedant activity against pre-starved fourth-instar larva of Helicoverpa armigera fed on compound-treated cotton leaf assessed as antifeedant index at 250 ppm after 24 hr by leaf disk no choice method
Spodoptera litura [5] = experiment: Larvicidal activity against Spodoptera litura fed on compound-treated castor leaf assessed as mortality at 250 ppm after 96 hr relative to control; summary of the method: as §1
Spodoptera litura [6] = experiment: Antifeedant activity against pre-starved fourth-instar larva of Spodoptera litura fed on compound-treated castor leaf assessed as antifeedant index at 1000 ppm after 24 hr by leaf disc no choice method
Helicoverpa armigera [7] = experiment: Larvicidal activity against Helicoverpa armigera fed on compound-treated cotton leaf assessed as mortality at 125 ppm after 96 hr relative to control; summary of the method: as §1
Helicoverpa armigera [8] = experiment: Antifeedant activity against pre-starved fourth-instar larva of Helicoverpa armigera fed on compound-treated cotton leaf assessed as antifeedant index at 125 ppm after 24 hr by leaf disk no choice method
Spodoptera litura [9] = experiment: Antifeedant activity against pre-starved fourth-instar larva of Spodoptera litura fed on compound-treated castor leaf assessed as antifeedant index at 250 ppm after 24 hr by leaf disc no choice method
Helicoverpa armigera [10] = experiment: Larvicidal activity against Helicoverpa armigera fed on compound-treated cotton leaf assessed as mortality at 1000 ppm after 96 hr relative to control; summary of the method: as §1
Spodoptera litura [11] = experiment: Larvicidal activity against Spodoptera litura fed on compound-treated castor leaf assessed as mortality at 1000 ppm after 96 hr relative to control; summary of the method: as §1
Spodoptera litura [12] = experiment: Antifeedant activity against pre-starved fourth-instar larva of Spodoptera litura fed on compound-treated castor leaf assessed as antifeedant index at 500 ppm after 24 hr by leaf disc no choice method
Spodoptera litura [13] = experiment: Larvicidal activity against Spodoptera litura fed on compound-treated castor leaf assessed as mortality at 500 ppm after 96 hr relative to control; summary of the method: as §1
Helicoverpa armigera [14] = experiment: Antifeedant activity against pre-starved fourth-instar larva of Helicoverpa armigera fed on compound-treated cotton leaf assessed as antifeedant index at 1000 ppm after 24 hr by leaf disk no choice method
Spodoptera litura [15] = experiment: Antifeedant activity against pre-starved fourth instar larva of Spodoptera litura fed on compound-treated castor leaf assessed as antifeedant index at 125 ppm after 24 hr by leaf disc no choice method
Helicoverpa armigera [16] = experiment: Larvicidal activity against Helicoverpa armigera fed on compound-treated cotton leaf assessed as mortality at 250 ppm after 96 hr relative to control; summary of the method: as §1
Spodoptera litura [17] = experiment: Larvicidal activity against Spodoptera litura fed on compound-treated castor leaf assessed as mortality after 96 hr relative to control; summary of the method: as §1
Spodoptera litura [18] = experiment: Larvicidal activity against Spodoptera litura fed on compound-treated castor leaf assessed as mortality at 125 ppm after 96 hr relative to control; summary of the method: as §1

Row | SMILES | mortality at 500 ppm (Helicoverpa armigera [1]) [%] | LC50 (Helicoverpa armigera [2]) [µg/mL] | AFI (Helicoverpa armigera [3]) [%] | AFI (Helicoverpa armigera [4]) [%] | mortality at 250 ppm (Spodoptera litura [5]) [%] | AFI (Spodoptera litura [6]) [%] | mortality at 125 ppm (Helicoverpa armigera [7]) [%] | AFI (Helicoverpa armigera [8]) [%] | AFI (Spodoptera litura [9]) [%] | mortality at 1000 ppm (Helicoverpa armigera [10]) [%] | mortality at 1000 ppm (Spodoptera litura [11]) [%] | AFI (Spodoptera litura [12]) [%] | mortality at 500 ppm (Spodoptera litura [13]) [%] | AFI (Helicoverpa armigera [14]) [%] | AFI (Spodoptera litura [15]) [%] | mortality at 250 ppm (Helicoverpa armigera [16]) [%] | LC50 (Spodoptera litura [17]) [µg/mL] | mortality at 125 ppm (Spodoptera litura [18]) [%]
1 | O=C(O)c1cc(O)c2c(c1)C(=O)c1cccc(O)c1C2=O [RHEIN] | 50 | 606 (≈ 2130 µM) | 59.98 | 55.06 | 15 | 56.79 | 22.5 | 47.82 | 33.05 | 67.5 | 36.2 | 40.85 | 21.2 | 76.13 | 27.28 | 32.5 | 1190 (≈ 4200 µM) | 0
2 | C/C=C(\C)C(=O)O[C@H]1C[C@@H](OC(C)=O)[C@@]2(C(=O)OC)CO[C@H]3[C@@H](O)[C@@](C)([C@]45O[C@@]4(C)[C@@H]4C[C@H]5O[C@@H]5OC=C[C@@]54O)[C@H]4[C@]1(CO[C@]4(O)C(=O)OC)[C@@H]32 [AZADIRACHTIN A] | 95 | 186 (≈ 258 µM) | 75.88 | 64.13 | 73.8 | 88.02 | 38.8 | 53.5 | 70.08 | 100 | 100 | 78.66 | 100 | 86.47 | 60.12 | 61.2 | 128 (≈ 177 µM) | 52.5
